Laboratory results from ChEMBL document CHEMBL4414623, “Rapid Metabolization of Protectin D1 by β-Oxidation of Its Polar Head Chain” (J Med Chem, 2019).
Each block holds one compound with its values, some of them ahead of it. Calls of active or inactive are those of the source. The calls are words filed in the database; no cut-off is given here.

What was measured:
Mus musculus = assay: Antiinflammatory activity in FVB mouse model of acute pulmonary inflammation assessed as reduction in number of infiltrating neutrophils in BAL fluid at 10 ng administered intratracheally with lipopolysaccharide measured at 24 hrs by FACS analysis; format: functional
Summary of the method: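 Female FVB mice, 7–8 weeks old, acclimated at least 5 days. Intratracheal challenge with 50 μL LPS (250 μg/mL in PBS) containing 10 ng test agent or vehicle (EtOH, 2% final). Controls received PBS with 2% EtOH. BAL collected 24 h later (three 0.6 ml PBS washes). Neutrophils counted by FACS as CD45+ F4/80− Ly6G^hi CD11b^hi, absolute numbers from counting tubes; mean ± SEM, n=3.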

Homo sapiens [1] = species: Homo sapiens; assay: Inhibition of LTB4-induced chemotaxis in human polymorphonuclear leukocytes at 0.01 to 10 nM incubated for 90 mins by Diff-Quick staining based densitometric analysis; format: functional, cell-based
Summary of the method: (§1)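 Human peripheral blood PMNL from healthy NSAID-free donors were isolated by Percoll and hypotonic lysis. Migration toward 10 nM LTB4 in RPMI/0.1% BSA was run in a 48-well microchamber with 5 μm polycarbonate filters, 2×10^6 cells/mL. Test agents at 0.01–10 nM or EtOH were added to both compartments. After 90 min at 37°C, migrated cells were stained and read by densitometry. Sextuplicates, 3–4 donors, normalized to negative controls.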

[2] = Drug level in human HepG2 cells treated with 13 uM Protectin-D1 assessed as compound formation incubated for 4 hrs by RP-HPLC/MS analysis; format: ADME, cell-based; conditions: hepg2, 4 h
Summary of the method: (§2)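 HepG2 cells were kept in serum-free medium and incubated for 4 h with 13 μM NPD1 (final) or ethanol vehicle. Media were extracted and run on RP-HPLC with a linear ion trap ESI-MS, using full scans at m/z 100-1000. Peaks present only in NPD1 incubates were located from single-ion chromatograms. MS/MS spectra were collected and compared with those of synthetic standards.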

[3] = Drug metabolism in human HepG2 cells assessed as (5Z,8R,9E,11E,13Z,15S,17Z)-8,15-Dihydroxyicosa-5,9,11,13,17-pentaenoic Acid formation at 13 uM up to 8 hrs by LC-MS/MS analysis; format: ADME, cell-based; conditions: hepg2, 8 h
Summary of the method: (§3)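 Medium was spiked with d4-LTB4 internal standard, SPE-extracted, and quantified by RP-HPLC coupled to triple quadrupole SRM. Amounts are given as nmol per mg cell protein (Bradford) or as % of NPD1 at T0.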

[4] = Drug metabolism in human HepG2 cells assessed as (5Z,8R,9E,11E,13Z,15S,17Z)-8,15-Dihydroxyicosa-5,9,11,13,17-pentaenoic Acid formation at 13 uM incubated for 4 hrs by tandem mass spectrometric analysis; format: ADME, cell-based; conditions: hepg2, 4 h; summary of the method: as §2
[5] = Drug excretion in healthy human urine by LC-MS/MS analysis; format: ADME, tissue-based; conditions: in vivo
[6] = Drug metabolism in human HepG2 cells assessed as Tmax for 3Z,6R,7E,9E,11Z,13S,15Z)-6,13-Dihydroxyoctadeca-3,7,9,11,15-pentaenoic Acid formation at 0.52 uM by LC-MS/MS analysis; format: ADME, cell-based; conditions: hepg2, 0.52 µM; summary of the method: as §3
[7] = Drug metabolism in human HepG2 cells assessed as (5Z,8R,9E,11E,13Z,15S,17Z)-8,15-Dihydroxyicosa-5,9,11,13,17-pentaenoic Acid formation at 13 uM after 24 hrs by LC-MS/MS analysis; format: ADME, cell-based; conditions: hepg2, 24 h; summary of the method: as §3
[8] = Half life in human HepG2 cells at 13 uM by LC-MS/MS analysis; format: ADME, cell-based; summary of the method: as §3
[9] = Drug metabolism in human HepG2 cells at 0.52 uM measured at 30 mins by LC-MS/MS analysis; format: ADME, cell-based; conditions: read-out: Drug metabolism; summary of the method: as §3
[10] = Drug metabolism in human HepG2 cells assessed as (5Z,8R,9E,11E,13Z,15S,17Z)-8,15-Dihydroxyicosa-5,9,11,13,17-pentaenoic Acid formation at 13 uM incubated for 4 hrs by RP-HPLC/MS analysis; format: ADME, cell-based; conditions: hepg2, 4 h; summary of the method: as §2
[11] = Drug metabolism in human HepG2 cells assessed as Tmax for 3Z,6R,7E,9E,11Z,13S,15Z)-6,13-Dihydroxyoctadeca-3,7,9,11,15-pentaenoic Acid formation at 2.6 uM by LC-MS/MS analysis; format: ADME, cell-based; conditions: hepg2, 2.6 µM; summary of the method: as §3
[12] = Drug metabolism in human HepG2 cells assessed as parent compound remaining level at 13 uM after 24 hrs by LC-MS/MS analysis relative to control; format: ADME, cell-based; conditions: read-out: Stability; summary of the method: as §3
[13] = Drug metabolism in human HepG2 cells assessed as 3Z,6R,7E,9E,11Z,13S,15Z)-6,13-Dihydroxyoctadeca-3,7,9,11,15-pentaenoic Acid formation at 13 uM incubated for 4 hrs by tandem mass spectrometric analysis; format: ADME, cell-based; conditions: hepg2, 4 h; summary of the method: as §2
[14] = Drug metabolism in human HepG2 cells assessed as hexanor-NPD1 formation at 13 uM incubated for 4 hrs by RP-HPLC/MS analysis; format: ADME, cell-based; conditions: hepg2, 4 h; summary of the method: as §2
[15] = Drug metabolism in human HepG2 cells assessed as 22-OH-NPD1 formation at 13 uM incubated for 4 hrs by RP-HPLC/MS analysis; format: ADME, cell-based; conditions: hepg2, 4 h; summary of the method: as §2
[16] = Drug metabolism in human HepG2 cells assessed as 3Z,6R,7E,9E,11Z,13S,15Z)-6,13-Dihydroxyoctadeca-3,7,9,11,15-pentaenoic Acid formation at 13 uM incubated for 4 hrs by RP-HPLC/MS analysis; format: ADME, cell-based; conditions: hepg2, 4 h; summary of the method: as §2
[17] = Drug level in healthy human urine assessed as drug recovery at 50 ng measured up to 24 hrs at room temperature in presence of BHT by LC-MS/MS analysis; format: ADME, tissue-based; conditions: urine of healthy humans, read-out: Drug recovery
[18] = Drug metabolism in human HepG2 cells assessed as omega-hydroxylated dinor-NPD1 formation at 13 uM incubated for 4 hrs by RP-HPLC/MS analysis; format: ADME, cell-based; conditions: hepg2, 4 h; summary of the method: as §2
[19] = Drug metabolism in human HepG2 cells treated with 13 uM Protectin-D1 assessed as compound formation incubated for 4 hrs by tandem mass spectrometric analysis; format: ADME, cell-based; conditions: hepg2, 4 h; summary of the method: as §2
[20] = Drug metabolism in human HepG2 cells assessed as 3Z,6R,7E,9E,11Z,13S,15Z)-6,13-Dihydroxyoctadeca-3,7,9,11,15-pentaenoic Acid formation at 13 uM after 24 hrs by LC-MS/MS analysis; format: ADME, cell-based; conditions: hepg2, 24 h; summary of the method: as §3
[21] = Drug excretion in healthy human urine assessed as (5Z,8R,9E,11E,13Z,15S,17Z)-8,15-Dihydroxyicosa-5,9,11,13,17-pentaenoic Acid formation by LC-MS/MS analysis; format: ADME, tissue-based; conditions: in vivo
[22] = Drug metabolism in human HepG2 cells assessed as 22-OH-NPD1 formation at 13 uM incubated for 4 hrs by tandem mass spectrometric analysis; format: ADME, cell-based; conditions: hepg2, 4 h; summary of the method: as §2
[23] = Half life in human HepG2 cells at 2.6 uM by LC-MS/MS analysis; format: ADME, cell-based; summary of the method: as §3
[24] = Drug metabolism in human HepG2 cells assessed as (5Z,8R,9E,11E,13Z,15S,17Z)-8,15-Dihydroxyicosa-5,9,11,13,17-pentaenoic Acid formation at 13 uM after 30 mins by LC-MS/MS analysis; format: ADME, cell-based; conditions: hepg2, 0.5 h; summary of the method: as §3
[25] = Drug metabolism in human HepG2 cells assessed as 3Z,6R,7E,9E,11Z,13S,15Z)-6,13-Dihydroxyoctadeca-3,7,9,11,15-pentaenoic Acid formation at 13 uM after 30 mins by LC-MS/MS analysis; format: ADME, cell-based; conditions: hepg2, 0.5 h; summary of the method: as §3
[26] = Drug excretion in healthy human urine assessed as 3Z,6R,7E,9E,11Z,13S,15Z)-6,13-Dihydroxyoctadeca-3,7,9,11,15-pentaenoic Acid formation by LC-MS/MS analysis; format: ADME, tissue-based; conditions: in vivo
Homo sapiens [27] = species: Homo sapiens; assay: Inhibition of LTB4-induced chemotaxis in human polymorphonuclear leukocytes incubated for 90 mins by Diff-Quick staining based densitometric analysis; format: functional, cell-based; summary of the method: as §1
[28] = Half life in human HepG2 cells at 0.52 uM by LC-MS/MS analysis; format: ADME, cell-based; summary of the method: as §3
[29] = Drug metabolism in human HepG2 cells assessed as 3Z,6R,7E,9E,11Z,13S,15Z)-6,13-Dihydroxyoctadeca-3,7,9,11,15-pentaenoic Acid formation at 13 uM up to 24 hrs by LC-MS/MS analysis; format: ADME, cell-based; conditions: hepg2, 24 h; summary of the method: as §3
[30] = Stability in human HepG2 cells at 2.6 uM up to 4 hrs by LC-MS/MS analysis; format: ADME, cell-based; conditions: hepg2, 4 h
Summary of the method: (§4)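 HepG2 cells in serum-free medium were incubated with 2.6 or 0.52 μM final NPD1 or LTE4. Medium was collected at 30 min, 1 h and 4 h, spiked with d4-LTB4 and d5-LTE4, SPE-extracted and quantified by LC-MS/MS SRM. Results are expressed as % of the amount measured at T0.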

[31] = Stability in human HepG2 cells at 0.52 uM up to 4 hrs by LC-MS/MS analysis; format: ADME, cell-based; conditions: hepg2, 4 h; summary of the method: as §4

Structure (SMILES): CC/C=C\C[C@H](O)\C=C/C=C/C=C/[C@H](O)C/C=C\CC(=O)O
- inhibition (INH) (Mus musculus): 20%
- inhibition (Homo sapiens [1]): Active
- Drug uptake [2]: Active

Structure (SMILES): O=C(O)CC/C=C\C/C=C\C[C@@H](O)/C=C/C=C/C=C\[C@@H](O)C/C=C\CCO
- Drug uptake [2]: Active

Structure (SMILES): CCCCC/C=C\C\C=C/C=C/C=C/[C@@H](SC[C@H](N)C(=O)O)[C@@H](O)CCCC(=O)O [LEUKOTRIEN E4]
- Drug excretion [5]: Metabolite_Detected
- Stability [30]: Stable
- Stability [31]: Stable

More lines, main results first:

- Drug metabolism [3]: Metabolite_Detected
- Drug metabolism [4]: Metabolite_Detected
- Drug excretion [5]: Metabolite_Notdetected
- Tmax [6]: 4 h
- Drug metabolism [7]: Metabolite_Notdetected
- half-life at 13 µM [8]: > 4 h
- metabolised at 0.5 h, 0.52 µM [9]: > 50%
- Drug metabolism [10]: Metabolite_Detected
- Tmax [11]: 4 h
- remaining at 24 h, 13 µM [12]: 0%
- Drug metabolism [13]: Metabolite_Detected
- Drug metabolism [14]: Metabolite_Detected
- Drug metabolism [15]: Metabolite_Detected
- Drug metabolism [16]: Metabolite_Detected
- remaining at 24 h, 50 ng [17]: 106%
- Drug metabolism [18]: Metabolite_Detected
- Drug uptake [19]: Active
- Drug metabolism [20]: Metabolite_Detected
- Drug excretion [21]: Metabolite_Notdetected
- Drug metabolism [22]: Metabolite_Detected
- half-life at 2.6 µM [23]: 1 h
- Drug metabolism [24]: Metabolite_Detected
- Drug metabolism [25]: Metabolite_Detected
- Drug excretion [26]: Metabolite_Notdetected
- half-life at 0.52 µM [28]: 0.5 h
Structure (SMILES): CC/C=C\C[C@H](O)\C=C/C=C/C=C/[C@H](O)C/C=C\C/C=C\CCC(=O)O
- inhibition (Homo sapiens [27]): Dose-dependent effect

- Drug metabolism [29]: Metabolite_Detected
- remaining at 24 h, 13 µM [12]: < 0.1%
- Drug uptake [2]: Active
Structure (SMILES): CC/C=C\C[C@H](O)\C=C/C=C/C=C/[C@H](O)C/C=C\CCCC(=O)O
- inhibition (Homo sapiens [1]): inactive
